This note sets out measurements from ChEMBL document CHEMBL1250499, “Chiral 6-hydroxymethyl-1H,3H-pyrrolo[1,2-c]thiazoles: novel antitumor DNA monoalkylating agents” (Eur J Med Chem, 2010).

By IC50 is commonly meant the concentration at which inhibition is half-maximal. Higher therefore signals weaker potency in that assay.

What all share (assay type): functional, cell-based
Assay [1] deals with A-375. The assay can be described thus: Cytotoxicity against human A375 cells after 96 hrs by MTT assay. To be noted: A-375, 96 h. In a few lines: (§1)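 Cells grown in DMEM with 10% heat-inactivated FBS, 1% penicillin–streptomycin and 100 μM sodium pyruvate at 37 °C, 5% CO2. Seeded at 50 000 cells/mL, attached overnight, then exposed to successive DMSO dilutions of compound. Proliferation read by MTT colorimetric assay as % inhibition versus DMSO-only controls. IC50 from dose-response curves by exponential decay fit (r2 > 0.9). Duplicates, three independent sets.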
(In general: Tetrazolium assays rely on reduction of a dye to a coloured formazan, in cell work by metabolically active cells.)

Assay [2] deals with MCF7. The assay can be described thus: Cytotoxicity against human MCF7 cells after 72 hrs by MTT assay. To be noted: MCF7, 72 h. In a few lines: as §1
In assay [3] the test system is WiDr. Nature of the assay: Cytotoxicity against human WiDr cells after 96 hrs by MTT assay. In short, it runs like this: as §1
In assay [4] the test system is MCF7. Nature of the assay: Cytotoxicity against human MCF7 cells after 24 hrs by MTT assay. To be noted: MCF7, 24 h. In a few lines:
as §1

Assay [5] deals with WiDr. Nature of the assay: Cytotoxicity against human WiDr cells after 24 hrs by MTT assay. In short, it runs like this:
as §1

In assay [6] the test system is MCF7. The assay can be described thus: Cytotoxicity against human MCF7 cells after 48 hrs by MTT assay. To be noted: MCF7, 48 h. In short, it runs like this: as §1
For assay [7], the system named is WiDr. The assay can be described thus: Cytotoxicity against human WiDr cells after 72 hrs by MTT assay. In a few lines:
as §1

In assay [8] the test system is A-375. Nature of the assay: Cytotoxicity against human A375 cells after 24 hrs by MTT assay. To be noted: A-375, 24 h. In short, it runs like this:
as §1

The test system of assay [9] is A-375. Nature of the assay: Cytotoxicity against human A375 cells after 48 hrs by MTT assay. The settings on record: A-375, 48 h. In short, it runs like this:
as §1

The subject of assay [10] is WiDr. The assay can be described thus: Cytotoxicity against human WiDr cells after 48 hrs by MTT assay. In a few lines:
as §1

In assay [11] the test system is MCF7. Nature of the assay: Cytotoxicity against human MCF7 cells after 96 hrs by MTT assay. The settings on record: MCF7, 96 h. In a few lines:
as §1

Assay [12] concerns A-375. The assay can be described thus: Cytotoxicity against human A375 cells after 72 hrs by MTT assay. The settings on record: A-375, 72 h. In a few lines:
as §1

Turning to `COC(=O)c1cc2n(c1C)[C@@H](c1ccccc1)SC2`, the IC50 was 40 µM in the assay with A-375 [1]; 48800 nM with MCF7 [2]; 40.9 µM in the assay with WiDr [3]; 128 µM in the assay with MCF7 [4]; 54.2 µM in the assay on WiDr [5]; 55.5 µM with MCF7 [6]. For the same compound, the IC50 with WiDr [7] stood at 44.6 µM; in the assay with A-375 [8], 73.5 µM; with A-375 [9], 65.1 µM; with WiDr [10], 57.1 µM; in the assay with MCF7 [11], 30600 nM; in the assay on A-375 [12], 56.2 µM.

For the compound `Cc1c(CO)cc2n1[C@@H](c1ccccc1)SC2`, the IC50 with A-375 [1] was 36.8 µM; in the assay on MCF7 [2], 2400 nM; with WiDr [3], 11 µM; in the assay with MCF7 [4] it was 26.4 µM; in the assay on WiDr [5], 55.5 µM; in the assay on MCF7 [6] it was 4.3 µM. The 50% inhibitory concentration (IC50) in the assay on WiDr [7] came to 15.4 µM; with A-375 [8], 103 µM; with A-375 [9], 69.8 µM; in the assay with WiDr [10] it was 17.1 µM; in the assay on MCF7 [11], 1900 nM; in the assay on A-375 [12], 62.9 µM.

Take `Cc1cc(CO)c2n1[C@@H](c1ccccc1)SC2`: the IC50 with A-375 [1] came out at 45.3 µM; in the assay on MCF7 [2], 29900 nM; in the assay with WiDr [3], 65.1 µM; in the assay with MCF7 [4] it was 110 µM; with WiDr [5], 144 µM; in the assay on MCF7 [6], 63.9 µM. In addition, the 50% inhibitory concentration (IC50) in the assay on WiDr [7] turned out to be 63.5 µM; in the assay with A-375 [8], 128 µM; in the assay on A-375 [9], 106 µM; with WiDr [10], 95.3 µM; in the assay with MCF7 [11], 19900 nM; with A-375 [12] it was 62.1 µM.

For the compound `Cc1c(CO)c(CO)c2n1[C@@H](c1ccccc1)SC2`, the half-inhibitory concentration (IC50) in the assay with A-375 [1] was 16.9 µM; in the assay with MCF7 [2], 1000 nM; with WiDr [3], 3.2 µM; in the assay on MCF7 [4], 12.2 µM; with WiDr [5], 60 µM; with MCF7 [6], 1.9 µM. Also, the IC50 with WiDr [7] is 7.1 µM; in the assay on A-375 [8], 97.3 µM; in the assay with A-375 [9], 36.1 µM; with WiDr [10] it was 9.1 µM; in the assay with MCF7 [11] it was 600 nM; in the assay with A-375 [12] it was 27.2 µM.

Consider `Cc1c(COC(=O)NCc2ccccc2)cc2n1[C@@H](c1ccccc1)SC2`, for which the IC50 with A-375 [1] stood at 27.6 µM; in the assay on MCF7 [2] it was 2200 nM; with WiDr [3], 14.8 µM; with MCF7 [4], 8.8 µM; with WiDr [5] it was 30.9 µM; in the assay with MCF7 [6], 4.4 µM. Besides, the IC50 in the assay with WiDr [7] was determined as 8.7 µM; in the assay on A-375 [8], 37.4 µM; in the assay with A-375 [9], 32.4 µM; in the assay with WiDr [10], 8.7 µM; in the assay with MCF7 [11] it was 1900 nM; in the assay on A-375 [12], 42.1 µM.
